An excerpt weighted towards active compounds, which were near 3.7% of everything screened.
Kir21 block: Kir2.1 (mouse) channel inhibition; P35561; HEK293-Kir2.1, FluxOR thallium flux fluorescence; hits give low values; B-score at 10 µM; 310,000 compounds, 0.85% hits; AID 1672;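 active = fluorescence ratio B-score at or below minus 3 SD of library scores, with starting-brightness B-score within 2 SD, cut at about -4.2 in these data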;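 also: channel flux triggered by added potassium and thallium sulfate stimulus; B-score of peak minus minimum fluorescence over baseline after thallium stimulus; more negative B-score means stronger Kir2.1 block with less thallium influx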
Target sequence (P35561 whole entry, looked up): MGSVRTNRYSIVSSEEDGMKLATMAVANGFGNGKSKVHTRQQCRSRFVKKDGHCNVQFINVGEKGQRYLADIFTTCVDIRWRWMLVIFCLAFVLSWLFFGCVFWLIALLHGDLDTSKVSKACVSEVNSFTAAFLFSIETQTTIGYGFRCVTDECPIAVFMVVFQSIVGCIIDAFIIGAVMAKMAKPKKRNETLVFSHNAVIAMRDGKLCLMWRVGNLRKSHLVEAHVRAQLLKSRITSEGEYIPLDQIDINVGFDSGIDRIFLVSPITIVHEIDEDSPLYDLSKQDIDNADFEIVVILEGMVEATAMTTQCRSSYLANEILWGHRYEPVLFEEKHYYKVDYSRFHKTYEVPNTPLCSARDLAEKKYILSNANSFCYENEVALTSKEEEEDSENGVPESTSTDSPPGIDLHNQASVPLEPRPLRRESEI
KCNK9 block: human KCNK9 channel inhibition; HEK293 KCNK9, FluxOR thallium flux fluorescence; hits give low values; 310,000 compounds, 1.2% hits; Q9NPC2; B-score at 10 µM;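 active = ratio B-score over 3 SD below the library mean, with starting fluorescence within 5 SD of its mean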;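 also: negative B-score means less thallium flux so channel inhibition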
KCNK3 inh: human KCNK3 channel inhibition, primary screen | AID 602410 | O14649 | 340,000 compounds, 0.84% hits | CHO-KCNK3 thallium flux, FluxOR fluorescence; hits give low values | B-score at 10 µM;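 active = B-score under library mean minus 4 SD, starting fluorescence ratio at most library mean plus 5 SD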;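 also: more negative B-score means stronger inhibition of thallium flux through KCNK3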
hERG rescue: compounds protecting human hERG from proarrhythmic drug block; Q12809; CHO-hERG, FluxOR thallium flux, dofetilide IC70 present; activation (rescue from dofetilide block), less the hit threshold, % at 10 µM; 310,000 compounds, 0.51% hits;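 active = activation above the mean of controls blocked by dofetilide plus 5 SD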;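 also: thallium influx through hERG after potassium depolarization seen as dye fluorescence rise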
KCNQ1 pot: human KCNQ1 channel potentiation or activation; P51787; CHO-K1 KCNQ1, thallium flux FluxOR fluorescence; hits give high values; B-score at 10 µM; 310,000 compounds, 0.35% hits;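 active = fluorescence ratio B-score, a plate-corrected score, at least three library SD, with initial intensity B-score within 5 SD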
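Assay system: stable KCNQ1 CHO-K1 line; medium: assay buffer, equal DMSO in all wells; timing: 90 min dye loading and 20 min compound exposure, both at room temperature; technique: kinetic FluxOR thallium fluorescence, 10-s 1-Hz baseline, 110-s post-stimulus read; read-out basis: B score of baseline-normalized fluorescence ratio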
KCNQ1 block: blocks the human KCNQ1 potassium channel | P51787 | CHO-K1 KCNQ1, FluxOR thallium flux fluorescence; hits give high values | B-score at 10 µM | 310,000 compounds, 1.3% hits;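 active = compounds whose thallium flux B-score, printed positive for inhibition, exceeds three library SD while starting fluorescence stays within three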;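 also: channel opened by potassium depolarization with thallium stimulus after 20 min compound exposure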
KCNQ1 inh valid: reconfirmed blocker of the human KCNQ1 potassium channel; shares compounds with KCNQ1 block; KCNQ1 cell line, FluxOR thallium flux fluorescence; inhibition, % at 10 µM; 1,600 compounds, 93% hits;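 active = primary screen active, with duplicate mean exceeding buffer control mean plus 3 SD of buffer wells, cut at about 28% in these data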;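 also: 0% = buffer control ratio and 100% = XE991 inhibitor control ratio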
CHO KCNQ1 ctr: counter-screen for KCNQ1 inhibitors: effect in parental CHO cells; shares compounds with KCNQ1 block; parental CHO-K1, FluxOR thallium flux fluorescence ratio; hits give low values; zero means no signal rise above baseline; fluorescence ratio (Tl flux) at 10 µM; 1,600 compounds, 21% hits;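 active = mean of duplicate thallium-flux fluorescence ratios in parental host cells more than 5 SD below the buffer control mean, cut at about 0.38 in these data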;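 also: ratio is peak minus minimum fluorescence divided by baseline fluorescence; actives read low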
KCNQ1 ephys val: human KCNQ1 inhibition validated by electrophysiology; shares compounds with KCNQ1 block; KCNQ1-CHO cells, automated patch clamp current; calls only at 10 µM; 490 compounds, 20% hits; AID 624120;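 active = KCNQ1 current drop exceeding 3 SD of negative control wells, seen in both duplicate runs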;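 also: steady state current during a 2 s step from -80 to +40 mV; negative values mean current inhibition and positive values mean potentiation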
KCNQ2 inh: rat KCNQ2 inhibition in KCNQ1 inhibitor specificity screen | inhibition, % at 10 µM | KCNQ2 cells, FluxOR thallium flux fluorescence | AID 651746 | 1,600 compounds, 71% hits | shares compounds with KCNQ1 block;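 active = mean percent inhibition of the KCNQ2 thallium signal more than 5 SD above the buffer-only control wells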;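 also: KCNQ2 expressed in CHO cells; 0% = buffer control wells and 100% = XE-991 inhibitor control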
KCNQ1-KCNE1 inh: selectivity of KCNQ1 inhibitors: inhibition of human KCNQ1/KCNE1 channel; shares compounds with KCNQ1 block; KCNQ1/KCNE1 cells, FluxOR thallium flux fluorescence; inhibition, % at 10 µM; 1,600 compounds, 77% hits; AID 652147;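 active = mean percent inhibition of duplicate wells above the buffer-only control mean plus 3 SD of those controls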;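 also: 0% = buffer only wells and 100% = XE-991 inhibitor control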
* hit, by the source's call; i = inactive; nt = not tested or not shown; + = active, no number.

SMILES | Kir21 block | KCNK9 block | KCNK3 inh | hERG rescue | KCNQ1 pot | KCNQ1 block | KCNQ1 inh valid | CHO KCNQ1 ctr | KCNQ2 inh | KCNQ1-KCNE1 inh | others
Cc1cccc(NC(=O)C2CCN(S(=O)(=O)c3c(C)c(C)cc(C)c3C)CC2)n1 | 0.93 | i | i | -22 | i | 6* | 78* | 0.4 | 77%* | 177%*
O=c1c2ccccc2nc(SCc2cccc(F)c2)n1C1CCCC1 | -1 | i | i | -19 | i | 7* | 96* | 0.49 | 81%* | 114%* | KCNQ1 ephys val=i
O=C(NC1CCCC1)c1cc(COc2ccc3ncccc3c2)on1 | 0.05 | i | i | -22 | i | 8* | 91* | 0.44 | i | i | KCNQ1 ephys val=+
Cc1ccc(CN(C(=O)C(F)(F)F)C(C(=O)NC2CCCCC2)c2ccco2)cc1 (centres undefined) | -0.23 | i | i | -5 | i | i | nt | nt | nt | nt
COc1cc(OC)cc(C(=O)Nc2nc(CC(=O)NCCc3ccccc3)cs2)c1 | -0.46 | i | i | -23 | i | 15* | 48* | 0.42 | 111%* | 103%*
O=C(CCC1CCCCC1)NC1CCCCC1 | nt | nt | i | nt | nt | nt | nt | nt | nt | nt
COc1ccc(NC(=S)NCc2ccco2)cc1 | 0.65 | i | i | 0 | i | i | nt | nt | nt | nt
CC(C)(C)c1cc(NCc2ccccn2)n2ncc(-c3ccccc3)c2n1 | 0 | i | i | -13 | i | 7* | 72* | 0.45 | i | 61%*
CCNC(=O)C(=O)NCC1OCCCN1S(=O)(=O)c1cccs1 (centres undefined) | 1.4 | i | i | -2 | i | i | nt | nt | nt | nt
CN1/C(=C\C(=O)Nc2ccc(Cl)cc2)C(C)(C)c2ccccc21 | 0 | -7.2* | i | -24 | i | 10* | 99* | 0.49 | 116%* | 48%* | KCNQ1 ephys val=i
CN(c1ccccc1)S(=O)(=O)c1ccc(NC(=O)c2ccc(F)cc2)cc1 | 1.2 | i | i | -3 | i | 7* | 90* | 0.45 | 117%* | 131%* | KCNQ1 ephys val=i
CCN(CC)c1ccc(O)c(C=Nc2ccc(C)c(C)c2)c1 | 0.54 | i | i | -9 | i | 11* | 150* | 0.44 | 110%* | 166%* | KCNQ1 ephys val=i
Cc1ccccc1Nc1nc(N)c2ccccc2n1 | -2 | i | i | -4 | i | i | nt | nt | nt | nt
Cc1ccc(NC(=O)Cc2nc(CN(C)CC(=O)Nc3ccc(C)cc3)cs2)cc1 | nt | nt | i | nt | nt | nt | nt | nt | nt | nt
O=C(NC1CCCCC1)C(c1ccco1)N(C(=O)C(F)(F)F)C1CC1 (centres undefined) | 0 | i | i | -9 | i | 6* | 74* | 0.47 | i | 100%*
COc1ccc(-c2nc(NC(=O)c3cc(C(C)(C)C)nn3C)sc2C)cc1 | 1.1 | i | i | -13 | i | 16* | 128* | 0.41 | 89%* | 126%* | KCNQ1 ephys val=i
O=C(COc1ccccc1)N(Cc1nnc(-c2ccccc2Cl)o1)C1CC1 | -2.1 | i | i | -16 | i | i | nt | nt | nt | nt
O=C(COC(=O)CNC(=O)c1ccccc1)NCCNC(=O)COC(=O)CNC(=O)c1ccccc1 | nt | nt | i | nt | nt | nt | nt | nt | nt | nt
CC(=O)N1CCN(S(=O)(=O)c2cccc(C(=O)NNC(=O)Cn3nc(C)cc3C)c2)CC1 | nt | nt | i | nt | nt | nt | nt | nt | nt | nt

Source: PubChem BioAssay
